Assay outcomes deposited in PubChem BioAssay by several laboratories.
This is a sample that favours compounds with a hit; in the whole collection about 9.4% have one here.
T cruzi inh = inhibitors of intracellular T. cruzi growth, primary screen, luminescence, NIH3T3 host cells; T. cruzi beta-gal in NIH3T3, 90 h; inhibition, % (concentration not given with the values); 1.4% of 300,000 active; AID 1885, 2009;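 active = mean inhibition across valid replicates above about 55%, limit read from the data; inconclusive = mean below that limit but half or more replicates reach it; inactive = mean below it, under half of replicates reach it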;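 note: signal also drops with host cell toxicity which is not excluded here; 0% = plate median of DMSO wells and 100% = zero luminescence signal; higher percent means less beta-gal luminescence so fewer parasites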
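System: NIH/3T3 fibroblasts plus reporter T. cruzi. Medium: DMEM plus 2% FBS. Probe or stimulus: 5000 reporter trypomastigotes per well. Compound: single 50 nL compound addition per well in DMSO. Incubation: co-culture of at least 90 h after 3 h attachment. Detection: GalScreen β-gal luminescence, detergent lysis, 60 min. Evaluation: parasite load inhibition, %.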
Beta cell apopt = inhibitors of cytokine-induced beta cell apoptosis, primary screen, luminescence; INS-1E cytokine-induced death, ATP luminescence, 48 h; percent of positive-control rescue, neutral wells zero; protection from apoptosis, % (test concentration not listed); 0.8% of 300,000 active;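 active = Every replicate reaches about 75%, or at least half do and their mean reaches it too, limit read from the data; inconclusive = At least half of replicates reach the limit but their mean does not; inactive = Under half of replicates reach the limit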;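 note: 0% = cytokine-treated negative control wells and 100% = positive control rescue; higher means more ATP so stronger rescue from cytokine killing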
L major viab = Leishmania major promastigote growth inhibition, primary screen. Leishmania major promastigotes, resazurin fluorescence viability. inhibition, % at 10 µM. 9% of 200,000 active; in the data active = inhibition above about 50%;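 note: promastigotes grown with compound for 44 hours at 28 °C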
CSC inhib = cancer stem cell viability inhibitors, primary screen, luminescence; AID 2717, 2010; inhibition, % at 7.5 µM; 1.1% of 300,000 active; cancer stem cell-like cells viability; in the data active = inhibition above about 75%; inconclusive = no clear call, values can overlap the other calls; tested in HMLE shEcad cells
Mdm2-MdmX inh = inhibitors of human Mdm2-MdmX association, primary screen, cell-based, luminescence, split luciferase, SaOS-2, uHTS. Protein Mdm4 (Homo sapiens) + E3 ubiquitin-protein ligase Mdm2 (Homo sapiens), …. inhibition, % at 8 µM. SaOS-2 split-luciferase Mdm2/MdmX complementation. AID 485346, 2010. 3% of 330,000 active;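 active = inhibition of at least 50% at 8 µM in the primary screen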
Target sequence (O15151 whole entry, looked up): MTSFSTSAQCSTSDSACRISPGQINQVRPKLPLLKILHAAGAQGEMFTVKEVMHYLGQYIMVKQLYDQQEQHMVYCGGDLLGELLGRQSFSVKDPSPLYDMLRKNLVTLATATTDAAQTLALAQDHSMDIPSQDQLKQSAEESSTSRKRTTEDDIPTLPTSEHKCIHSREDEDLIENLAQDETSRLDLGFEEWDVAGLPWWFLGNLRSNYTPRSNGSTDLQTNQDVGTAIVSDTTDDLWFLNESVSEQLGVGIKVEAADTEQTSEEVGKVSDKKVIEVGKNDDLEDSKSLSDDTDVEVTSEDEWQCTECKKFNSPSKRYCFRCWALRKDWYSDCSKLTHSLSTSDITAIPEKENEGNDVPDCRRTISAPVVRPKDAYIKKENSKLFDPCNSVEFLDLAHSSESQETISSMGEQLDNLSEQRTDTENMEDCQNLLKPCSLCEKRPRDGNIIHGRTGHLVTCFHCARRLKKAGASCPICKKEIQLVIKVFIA
Target sequence (Q00987 whole entry, looked up): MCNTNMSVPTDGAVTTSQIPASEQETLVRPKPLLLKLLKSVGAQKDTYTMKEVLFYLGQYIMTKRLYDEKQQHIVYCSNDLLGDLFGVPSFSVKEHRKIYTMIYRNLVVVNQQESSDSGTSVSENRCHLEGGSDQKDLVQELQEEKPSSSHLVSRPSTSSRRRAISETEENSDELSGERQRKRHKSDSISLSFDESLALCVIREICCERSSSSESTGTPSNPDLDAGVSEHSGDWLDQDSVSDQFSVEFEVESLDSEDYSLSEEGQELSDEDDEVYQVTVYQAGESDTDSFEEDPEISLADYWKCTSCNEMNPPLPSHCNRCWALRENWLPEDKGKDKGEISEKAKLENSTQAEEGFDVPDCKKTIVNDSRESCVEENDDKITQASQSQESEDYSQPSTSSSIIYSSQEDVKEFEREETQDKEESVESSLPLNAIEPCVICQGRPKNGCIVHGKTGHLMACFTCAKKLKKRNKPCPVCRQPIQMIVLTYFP
SKKanGAS inh = S. pyogenes SKKanGAS growth inhibitors in kanamycin, primary screen, streptokinase expression inhibitor project, SKKanGAS strain, BacTiter-Glo luminescence. inhibition, % at 7.5 µM. 1.3% of 300,000 active. AID 1662, 2009. 6 h;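 active = mean replicate score, as percent of positive control median, at least 50; inconclusive = mean below 50 but one replicate at or above 50; inactive = mean and every replicate below 50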;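 note: strain carries kanamycin resistance gene driven by streptokinase promoter and grows in 40 µg/ml kanamycin; loss of luminescence reflects streptokinase promoter inhibition or plain growth inhibition; 0% = median of DMSO wells and 100% = positive control at its reference dose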
* hit, by the source's call; ? = inconclusive; / = no result shown.

SMILES	T cruzi inh	Beta cell apopt	L major viab	CSC inhib	Mdm2-MdmX inh	SKKanGAS inh
O=C(Nc1nnc(-c2ccncc2)o1)c1ccc(Br)s1	4	0	14	20	-10	53*
Cc1ccc(C#CC[N+](C)(C)CC#Cc2ccccc2)cc1	57*	11	100*	-3	-10	14
CCC[N+](CC#Cc1ccccc1)(CCC)CC(=O)c1ccc(Cl)cc1	13	5	100*	30	-11	-4
CCCOC(=O)c1ccc(NC(=O)CCOc2ccccc2)cc1	-11	1	31	-16	22	4
COc1ccc(C(C(O)C(=O)c2c[nH]c3ccccc23)N2CCN(c3ccc(OC)cc3)CC2)cc1 (stereo unspecified)	-6	-5	52*	-4	10	1
CC1(C)Cc2c(sc3[nH]c(=S)[nH]c(=O)c23)CO1	9	-1	-4	-21	30	-6
CC(C)(Oc1ccc(Br)cc1Cl)C(=O)Nc1ccon1	0	-4	/	2	1	15
CC1(C)CC(=O)C(N=Nc2cc3c(cc2[N+](=O)[O-])OCCO3)=C(O)C1	-2	0	-8	-10	11	-13
Cc1nn(CC(=O)Nc2cc(S(=O)(=O)N(C)C)ccc2Cl)c(C)c1[N+](=O)[O-]	6	4	72*	9	7	8
COC(=O)C(C)NC(=O)C12CC3CC(CC(C3)C1)C2 (stereo unspecified)	8	-3	-1	-4	18	1
O=C(NC1CC1)c1cccc(NC(=O)c2cc(S(=O)(=O)N3CCOCC3)ccc2Cl)c1	/	/	/	/	1	/
O=C(Cc1ccccc1)c1ccc2c(c1)OCCO2	-8	-3	-7	6	-15	13
CCc1ccc(NC(=S)N2CCCCCCC2)cc1	-19	-2	56*	-6	-25	-1
COc1ccc(CC2(CO)CCN(Cc3ccc(OC(F)(F)F)cc3)CC2)cc1	39	7	78*	19	28	-5
CC(C)Cc1nnc(NC(=O)CCC(=O)N2CCN(c3ccc(Cl)cc3)CC2)s1	5	-2	/	-7	32	-8
O=C(NC1CC1)C1=C[C@@H](C2CCCCC2)C[C@@H](OCc2ccc(CO)cc2)O1	27	-9	98*	-16	-14	-7
CCN(CC)c1ccc(/C=N/NC(=O)c2ccco2)cc1	-2	-3	50*	40	/	6
COc1ccc(S(=O)(=O)Nc2ccccc2C)cc1C(=O)N1CCOCC1	-8	/	-4	-1	-14	1
O=C(COc1ccccc1)NCC(=O)Nc1ccncc1	-4	-2	/	-9	-4	-2
CCn1cc(CN2CCCC(CO)(Cc3cccc(Cl)c3)C2)cn1 (stereo unspecified)	26	-3	92*	10	3	-1
CCCc1cc(=O)[nH]c2nnc(SCC(=O)NCc3ccc4c(c3)OCO4)n12	0	-4	/	-2	-3	-4
O=S(=O)(c1cc(O)ccc1O)c1cccc2c(S(=O)(=O)c3cc(O)ccc3O)cccc12	-4	-5	/	-3	11	15
COC(=O)c1ccc(NC(=O)CN2C(=O)CNC2=O)cc1	-8	1	91*	-2	-20	-2
COC(=O)c1ccc2c(c1)S(=O)(=O)NC(=NCc1ccco1)S2	-14	0	96*	-2	-7	-11
O=C(NNc1ccccc1)C(CCO)C(=O)NNc1ccccc1	3	-5	76*	-2	-1	5
SMILES	T cruzi inh	Beta cell apopt	L major viab	CSC inhib	Mdm2-MdmX inh	SKKanGAS inh
O=C(O)CSCC(=O)N1N=C2/C(=C/c3ccccc3)CCCC2C1c1ccccc1 (stereo unspecified)	4	-4	/	5	21	25
COc1cccc(NC(=O)c2cc3ccccc3cc2OC)c1	-5	8	/	9	-116	-8
COc1ccc(C2N(S(=O)(=O)c3ccc(C)cc3)CCN2S(=O)(=O)c2ccc(C)cc2)cc1	32	/	66*	-1	5	-3
COc1ccc(C(CCN(Cc2ccc(OC)c(OC)c2)C(C)=O)c2ccccc2)cc1 (stereo unspecified)	21	3	9	/	18	3
Cc1ccc(-n2[nH]c(C)c(C=Nc3ccc(S(=O)(=O)N4CCOCC4)cc3)c2=O)c(C)c1	-8	-4	52*	6	-1	1
CO[C@H]1C=CO[C@@]2(C)Oc3c(C)c(O)c4c(O)c(c5c(nc6cc(C)ccn65)c4c3C2=O)NC(=O)C(C)=CC=C[C@H](C)[C@H](O)[C@@H](C)[C@@H](O)[C@@H](C)[C@H](OC(C)=O)[C@@H]1C	-1	/	/	/	29	105*
O=C(c1ccc2ccccc2c1)N1CCN(c2ccc(O)cc2)CC1	-5	-14	90*	27	-2	8
Cc1nc2cc(NS(=O)(=O)c3cccc4cccnc34)ccc2s1	-23	/	/	/	27	-2
C/C(Cn1nnc([N+](=O)[O-])n1)=N\NC(=O)c1ccccc1Cl	56*	80*	18	17	20	1
Cc1c(C(=O)Oc2cccc3cccnc23)oc2ccccc12	0	-3	98*	4	1	3
CC(C)(C)C1=CC(=O)C(=O)C(C(C)(C)C)=C1	74*	0	6	62	18	-4
CN(CC(=O)Nc1ccc(Cl)c(C(F)(F)F)c1)C(=O)C1CCCO1 (stereo unspecified)	/	-2	/	-15	-8	/
CCN1C/C(=N\S(=O)(=O)/N=C2\CN(CC)C(=O)N2CC)N(CC)C1=O	-14	-6	/	-7	-21	-2
Oc1ccc(-c2csc(-c3ccccc3)n2)cc1O	-37	/	59*	/	11	-13
O=C(CSCc1ccccc1)N1CCN(Cc2ccc3c(c2)OCO3)CC1	-25	0	99*	-7	22	0
Cc1ccccc1NC(=S)NCCc1c[nH]c2ccccc12	-9	-2	81*	7	12	-13
Cc1cc(O)c(Oc2cc(C)cc(O)c2O)c(O)c1	-12	-11	-18	80*	-3	3
Cc1nccn1CC(=O)N/N=C/c1cccs1	-6	3	/	6	10	5
